Measurements taken from ChEMBL document CHEMBL4477176, “Cyclopenta[b]benzofuran and Secodammarane Derivatives from the Stems of Aglaia stellatopilosa” (2016).
The source made the active and inactive calls. The rule behind the calls is not given here.

What was measured:
Malassezia furfur = assay: Antimicrobial activity against Pityrosporum ovale CCUG 24229 assessed as growth inhibition at 25 to 200 uM incubated for 24 hrs by microtiter plate based assay; type: functional
In short: (§1)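 Yeasts grown in Sabouraud dextrose broth; inoculum 1 × 10^6 cells/mL. Samples dissolved in DMSO at 200 μM and 2-fold diluted down to 25 μM in 96-well plates. Incubated at 28 °C for 24 h. OD600 read before and after incubation. MIC taken as the lowest concentration giving ≥90% growth reduction. Three replicates.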

Rhodotorula glutinis = assay: Antimicrobial activity against Rhodotorula glutinis NBRC 1125 assessed as growth inhibition at 25 to 200 uM incubated for 24 hrs by microtiter plate based assay; type: functional, organism-based; in short: as §1
Saccharomyces cerevisiae = assay: Antimicrobial activity against Saccharomyces cerevisiae ATCC 9763 assessed as growth inhibition at 25 to 200 uM incubated for 24 hrs by microtiter plate based assay; type: functional, organism-based; in short: as §1
Bacillus subtilis [1] = assay: Antibacterial activity against Bacillus subtilis NBRC 3134 assessed as growth inhibition at 25 to 200 uM incubated for 24 hrs by microtiter plate based assay; type: functional
In short: (§2)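 Bacteria grown in Luria–Bertani broth; inoculum from fresh culture, serially diluted to 1 × 10^5 cells/mL. Samples dissolved in DMSO at 200 μM and serially 2-fold diluted down to 25 μM in 96-well plates. Incubated at 28 °C for 24 h. OD600 read before and after incubation. MIC taken as the lowest concentration giving ≥90% growth reduction. Triplicates.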

Aspergillus niger = assay: Antifungal activity against Aspergillus niger NBRC 4066 assessed as growth inhibition at 25 to 200 uM incubated for 48 hrs by microtiter plate based assay; type: functional
In short: as §1, with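 “Aspergillus niger” for “Yeasts”, “48” for “24”, “inhibition.” for “growth reduction.”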

Staphylococcus aureus [2] = assay: Antibacterial activity against Staphylococcus aureus NBRC 12732 assessed as growth inhibition at 25 to 200 uM incubated for 24 hrs by microtiter plate based assay; type: functional; in short: as §2
MCF7 = assay: Cytotoxicity against human MCF7 cells assessed as growth inhibition by SRB assay; type: functional
Porphyromonas gingivalis = assay: Antibacterial activity against Porphyromonas gingivalis CCUG 25893 assessed as growth inhibition at 25 to 200 uM incubated for 24 hrs by microtiter plate based assay; type: functional; in short: as §2
HT-29 = assay: Cytotoxicity against human HT-29 cells assessed as growth inhibition by SRB assay; type: functional; conditions: read-out: ED50 (the source's name)
Pseudomonas aeruginosa = assay: Antibacterial activity against Pseudomonas aeruginosa NBRC 12689 assessed as growth inhibition at 25 to 200 uM incubated for 24 hrs by microtiter plate based assay; type: functional, organism-based; in short: as §2
Micrococcus luteus = assay: Antibacterial activity against Micrococcus luteus NBRC 12708 assessed as growth inhibition at 25 to 200 uM incubated for 24 hrs by microtiter plate based assay; type: functional, organism-based; in short: as §2
NCI-H460 = assay: Cytotoxicity against human NCI-H460 cells assessed as growth inhibition by SRB assay; type: functional
Escherichia coli = assay: Antibacterial activity against Escherichia coli NBRC 3301 assessed as growth inhibition at 25 to 200 uM incubated for 24 hrs by microtiter plate based assay; type: functional, organism-based; in short: as §2
Bacillus subtilis [3] = assay: Antibacterial activity against Bacillus subtilis NBRC 3134 assessed as growth inhibition at 20 uM incubated for 24 hrs by microtiter plate based assay; type: functional; conditions: NBRC 3134, 24 h, read-out: GI
Staphylococcus aureus [4] = assay: Antibacterial activity against Staphylococcus aureus NBRC 12732 assessed as growth inhibition at 80 uM incubated for 24 hrs by microtiter plate based assay; type: functional; conditions: NBRC 12732, 24 h, read-out: GI

SMILES | growth inhibition (GI) (Malassezia furfur) | growth inhibition (GI) (Rhodotorula glutinis) | growth inhibition (GI) (Saccharomyces cerevisiae) | growth inhibition (GI) (Bacillus subtilis [1]) | growth inhibition (GI) (Aspergillus niger) | growth inhibition (GI) (Staphylococcus aureus [2]) | GI50 (MCF7) [µM] | growth inhibition (GI) (Porphyromonas gingivalis) | EC50 (HT-29) [µM] | growth inhibition (GI) (Pseudomonas aeruginosa) | growth inhibition (GI) (Micrococcus luteus) | GI50 (NCI-H460) [µM] | growth inhibition (GI) (Escherichia coli) | inhibition of growth at 20 µM (Bacillus subtilis [3]) [%] | inhibition of growth at 80 µM (Staphylococcus aureus [4]) [%]
COC(=O)C(C)(C)[C@@H]1CC[C@]2(C)[C@H](CC[C@@H]3[C@@H]([C@]4(C)CC[C@H](C(C)(C)O)O4)CC[C@]32C)[C@@]1(C)/C=C/NC=O | inactive | inactive | inactive | inactive | inactive | inactive | > 10 | inactive | > 10 | inactive | inactive | > 10 | inactive | – | –
COC(=O)C(C)(C)[C@@H]1CC[C@]2(C)[C@H](CC[C@@H]3[C@@H]([C@](C)(O)CC[C@@H](O)C(C)(C)O)CC[C@]32C)[C@@]1(C)CC=O | inactive | inactive | inactive | inactive | inactive | 60 - 89% | > 10 | inactive | > 10 | inactive | inactive | > 10 | inactive | – | –
C=C(C)[C@@H]1CC[C@]2(C)[C@H](CC[C@@H]3[C@@H]([C@](C)(O)CC[C@@H](O)C(C)(C)O)CC[C@]32C)[C@@]1(C)CCC(=O)OC | inactive | inactive | inactive | >=90% | 60 - 89% | >=90% | > 10 | 60 - 89% | > 10 | inactive | inactive | > 10 | inactive | ≥ 90 | ≥ 90
COC(=O)C(C)(C)[C@@H]1CC[C@]2(C)[C@H](CC[C@@H]3[C@@H]([C@](C)(O)CC[C@@H](O)C(C)(C)O)CC[C@]32C)[C@@]1(C)CC(=O)O | inactive | inactive | inactive | inactive | inactive | inactive | > 10 | inactive | > 10 | inactive | inactive | > 10 | inactive | – | –
COC(=O)C(C)(C)[C@@H]1CC[C@]2(C)[C@H](CC[C@@H]3[C@@H]([C@](C)(O)CC[C@@H](O)C(C)(C)O)CC[C@]32C)[C@@]1(C)/C=C/NC=O | 60 - 89% | inactive | inactive | inactive | inactive | inactive | > 10 | 60 - 89% | > 10 | inactive | inactive | > 10 | inactive | – | –
